Experimental data published in ChEMBL document CHEMBL1133019, “Synthesis, spectroscopy, and cytotoxicity of glycosylated acetogenin derivatives as promising molecules for cancer therapy” (J Med Chem, 2000).
Where “and” joins values, the source holds several entries; their conditions need not be identical. Equal values may be shown once.

Experiments:
[1] = tested on: L1210; assay: Cytotoxic activity against mouse lymphocytic leukemia cells (L1210); format: functional, cell-based
Outline: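 L1210 in RPMI 1640 with 10% FBS, 2 mM L-glutamine, penicillin/streptomycin; doubling time about 13 h. Exponentially growing cells (1 × 10^4/well) exposed 72 h at 37 °C to drug dilutions prepared from DMSO solutions in medium. Coulter counter cell counts, triplicates, as % of triplicate controls; IC50 from residual cells vs concentration on semilog scale.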

[2] = Cytotoxic activity against human epidermoid carcinoma cells (KB); format: functional
Outline: (§1)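 Adherent monolayers seeded 24 h before treatment; 3-fold serial dilutions added; 72 h at 37 °C, humidified 5% CO2. Cells formol-fixed, methylene blue stained, washed, dye released with 0.1 M HCl, absorbance at 620 nm. Proliferation as % of acetogenin-free control; EC50 (50% growth inhibition) read from dose-response curves.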

[3] = tested on: Vero; assay: Cytotoxic activity against african green monkey (Cercopithecus aethiops) kidney epithelial cells (VERO); format: functional, cell-based; conditions: Chlorocebus sabaeus; outline: as §1
[4] = tested on: L1210; assay: Cell Cycle inhibition against mouse lymphocytic leukemia cells (L1210) at 10 uM; format: functional
Outline: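 L1210 cells cultured 24 h with compound, alongside a compound-free control flask; BrdU added after 15 min. Cells ethanol-permeabilized, stained with rat anti-BrdU then FITC goat secondary, counterstained with propidium iodide, analysed by flow cytometry. Percentage of cells in each cell-cycle phase calculated from histograms.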

Q: For CCCCCC[C@H](O)CCC[C@H](OC[C@H]1O[C@@H](O)[C@H](O)[C@@H](O)[C@@H]1O)[C@H]1CC[C@H]([C@H]2CC[C@H]([C@@H](CCCCCCCCCCCCC3=C[C@H](C)OC3=O)OC[C@H]3O[C@@H](O)[C@H](O)[C@@H](O)[C@@H]3O)O2)O1, which EC50 ([1]; Mus musculus, L1210) is on record?
A: The EC50 was 10000 nM.

Q: And the EC50 [2]?
A: The EC50 was 1050 nM.

Q: And the EC50 [3]?
A: The EC50 was 1050 nM.

Q: Which EC50 ([1]; Mus musculus, L1210) does the source give for CCCCCC[C@H](O)CCC[C@H](OC[C@H]1O[C@@H](OCc2ccccc2)[C@H](OCc2ccccc2)[C@@H](OCc2ccccc2)[C@@H]1OCc1ccccc1)[C@H]1CC[C@H]([C@H]2CC[C@H]([C@H](O)CCCCCCCCCCCCC3=C[C@H](C)OC3=O)O2)O1 here?
A: Its EC50 is 50 nM.

Q: What does the source list for CC[C@]1(O)C[C@@H]2CN(CCc3c([nH]c4ccccc34)[C@@](C(=O)OC)(c3cc4c(cc3OC)N(C)[C@H]3[C@@](O)(C(=O)OC)[C@H](OC(C)=O)[C@]5(CC)C=CCN6CC[C@]43[C@@H]65)C2)C1 [VINBLASTINE]?
A: EC50 [2]: 1.2 nM; EC50 [3]: < 3700 nM

Q: Which EC50 ([1]; Mus musculus, L1210) does the source give for CCCCCC[C@@H](CCC[C@H](OC(C)=O)[C@H]1CC[C@H]([C@H]2CC[C@H]([C@@H](CCCCCCCCCCCCC3=C[C@H](C)OC3=O)OC(C)=O)O2)O1)OC[C@H]1O[C@@H](OC(C)=O)[C@H](OC(C)=O)[C@@H](OC(C)=O)[C@@H]1OC(C)=O here?
A: Its EC50 is 300 nM.

Q: And the EC50 [2]?
A: The EC50 was 0.96 nM.

Q: What about the EC50 [3] of the same compound?
A: Its EC50 is 20 nM.

Q: With CCCCCC[C@@H](CCC[C@H](OC(C)=O)[C@H]1CC[C@H]([C@H]2CC[C@H]([C@@H](CCCCCCCCCCCCC3=C[C@H](C)OC3=O)OC(C)=O)O2)O1)OC[C@H]1O[C@@H](O)[C@H](O)[C@@H](O)[C@@H]1O as the compound, how does the EC50 ([1]; Mus musculus, L1210) read?
A: The EC50 was 17 nM.

Q: What about the EC50 [2] of the same compound?
A: Its EC50 is 11 nM.

Q: What about the EC50 [3] of the same compound?
A: The EC50 was 340 nM.

Q: Which inhibition at 10 µM [4] does the source give for CCCCCC[C@H](O)CCC[C@H](O)[C@H]1CC[C@H]([C@H]2CC[C@H]([C@@H](CCCCCCCCCCCCC3=C[C@H](C)OC3=O)OC[C@H]3O[C@H](OCc4ccccc4)[C@H](OCc4ccccc4)[C@@H](OCc4ccccc4)[C@@H]3OCc3ccccc3)O2)O1 here?
A: The inhibition at 10 µM was 65%.

Q: For CCCCCC[C@H](O)CCC[C@H](O)[C@H]1CC[C@H]([C@H]2CC[C@H]([C@H](O)CCCCCCCCCCCCC3=C[C@H](C)OC3=O)O2)O1 [SQUAMOCIN], which EC50 ([1]; Mus musculus, L1210) is on record?
A: Its EC50 is < 0.25 nM.

Q: And the EC50 [2]?
A: The EC50 was 0.24 nM.

Q: What about the EC50 [3] of the same compound?
A: Its EC50 is 16 nM.

Q: Which results are given for CCCCCC[C@H](O)CCC[C@H](O)[C@H]1CC[C@H]([C@H]2CC[C@H]([C@H](O)CCCCCCCCCCCCC3C[C@H](C)OC3=O)O2)O1 (some centres not stated)?
A: EC50 ([1]; Mus musculus, L1210): < 0.25 nM; EC50 [2]: 0.24 nM; EC50 [3]: 16 nM

Q: What does the source list for CCCCCC[C@H](O)CCC[C@H](OC[C@H]1O[C@@H](O)[C@H](O)[C@@H](O)[C@@H]1O)[C@H]1CC[C@H]([C@H]2CC[C@H]([C@H](O)CCCCCCCCCCCCC3C[C@H](C)OC3=O)O2)O1 (some centres not stated)?
A: EC50 ([1]; l1210): 10 nM and 80 nM; EC50 [2]: 9 nM; inhibition at 10 µM [4]: 54%
